Screens deposited in PubChem by several laboratories.
Rpn11 inh = inhibitors of human proteasome Rpn11; O00487; human 26S proteasome, Ub4-pepOG fluorescence polarization; 20S core pre-blocked with epoxomicin; calls only at 20 µM; 360,000 compounds, 0.59% hits; AID 588493;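 active = inhibition at 20 µM, scaled to each plate's controls, above about 33%, limit read from the data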
Target sequence (O00487 whole entry, looked up): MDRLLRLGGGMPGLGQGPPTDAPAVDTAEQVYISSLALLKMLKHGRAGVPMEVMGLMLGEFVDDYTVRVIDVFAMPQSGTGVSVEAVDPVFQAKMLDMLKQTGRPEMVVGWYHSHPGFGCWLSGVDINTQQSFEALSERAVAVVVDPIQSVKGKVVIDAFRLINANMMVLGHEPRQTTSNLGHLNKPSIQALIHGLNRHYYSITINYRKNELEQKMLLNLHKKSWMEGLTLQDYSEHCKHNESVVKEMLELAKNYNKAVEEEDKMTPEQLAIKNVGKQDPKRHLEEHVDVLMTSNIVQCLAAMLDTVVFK
HNF4A DNA FP = change in binding of human HNF4 alpha to DNA | 360,000 compounds, 0.3% hits | activity change, % at 10 µM | HNF4a-FITC DNA binding, fluorescence polarization, 1 h | AID 1224865; in the data active = activity change above about 30%, passing the limit was not always enough
CSN deneddyl inh = CSN deneddylation inhibition. Q92905. Purified CSN, SCF-Nedd8-OG deneddylation, fluorescence polarization. inhibition, % at 12.5 µM. 360,000 compounds, 0.38% hits. AID 651999;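 active = pattern-corrected inhibition above about 35%, with an unprinted fluorescence ratio check between 0.5 and 1.5, limit read from the data, passing the limit was not always enough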
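Material: human Csn5 produced in HEK293T cells; Input: enzyme 0.24 nM; Reagent: SCFSkp2-Nedd8OG substrate at 10 nM final; Dosing: 12.5 µM compound; Incubation: 90 min reaction at room temperature; Detection: fluorescence polarization of the substrate; Evaluation: % inhibition of substrate cleavage by Csn5; Control set: substrate-only high control, full reaction low control.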
TPT1 inhibitor = inhibitors of Candida albicans tRNA 2'-phosphotransferase TPT1; recombinant caTPT1, FP RNA substrate dephosphorylation; inhibition, % at 5 µM; 300,000 compounds, 0.81% hits; AID 1962;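 active = inhibition above the mean of all tested compounds plus 3 SD, set per screening campaign, cut at about 24% in these data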
TPT1 inh confirm = confirmation of Candida albicans TPT1 inhibitors; inhibition, % at 5 µM; recombinant caTPT1, fluorescence polarization, RNase T1 coupled; shares compounds with TPT1 inhibitor; 2,400 compounds, 74% hits;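 active = inhibition above the primary screen limit, the mean inhibition of all tested compounds plus 3 SD, cut at about 25% in these data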
RNase T1 inh = counter-screen for TPT1 inhibitors: inhibitors of Aspergillus oryzae RNase T1. AID 2153. RNase T1 cleavage, fluorescence polarization, 1536-well. shares compounds with TPT1 inhibitor. 2,400 compounds, 83% hits. inhibition, % at 5 µM;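 active = inhibition above the solvent-only control well mean plus 3 SD, limit set per screening run, cut at about 23% in these data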;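 also: inhibitors block cleavage so intact labeled substrate keeps polarization high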
Target sequence (P00651 whole entry, looked up): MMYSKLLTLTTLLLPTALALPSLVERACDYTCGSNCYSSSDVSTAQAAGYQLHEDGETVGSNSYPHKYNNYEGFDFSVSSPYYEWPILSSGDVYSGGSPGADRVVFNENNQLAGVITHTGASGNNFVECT
Hits are given with their value; - = inactive; . = not tested or not shown; + = active, no number. An excerpt weighted towards active compounds, which were near 1.5% of everything screened.

SMILES	Rpn11 inh	HNF4A DNA FP	CSN deneddyl inh	TPT1 inhibitor	TPT1 inh confirm	RNase T1 inh
O=C1Nc2ccccc2N(O)N1c1ccc(Cl)cc1	-	-	-	-	.	.
O=S(=O)(c1ccc(-c2ccon2)s1)N1CCN(c2ccncc2)CC1	.	.	.	44.2	-	26.0
CC(=O)Nc1ccc(NC(=O)CSc2ccc3nnc(CCNC(=O)c4ccccc4)n3n2)cc1	-	-	-	-	.	.
CN1C2CCC1/C(=C/c1cccn1C)C(=O)/C2=C\c1cccn1C	.	-	-	121.4	123.3	117.1
COc1ccc2o/c(=N\O)c(C(=O)Nc3ccccc3OC)cc2c1	-	-	-	162	127	125
Cc1ccc(S(=O)(=O)CCSc2nc(C)cc(C(F)(F)F)c2C#N)cc1	.	-	-	39.8	57.7	69.4
Cc1cc2nc(CO)[nH]c2cc1C	-	-	-	-	.	.
N#C/C(=C\c1ccc(N2CCOCC2)o1)C(=O)Nc1ccc(O)cc1	.	-	-	+	194.2	176.2
N=C1S/C(=C\c2ccc(-c3cccc(Cl)c3)o2)C(=O)N1c1nccs1	-	-	-	28.6	32.3	35.0
CCOC(=O)N1CCN(c2cc(=O)n(-c3cccc(C)c3)c(=O)[nH]2)CC1	-	-	-	110.0	-	-
c1ccc(-n2cnc3ccccc32)nc1	-	-	-	-	.	.
Cc1ccc([C@H]2C[C@H](O)[C@@H](n3cc(COC(=O)c4ccccc4)nn3)CN2Cc2cccs2)cc1	-	-	-	.	.	.
CC1=CC(=O)C(C(C)=Nc2cccc(Cl)c2)C(=O)O1 (centres undefined)	-	-	-	.	.	.
Cn1c(CC(=O)Nc2ccc(Cl)cc2)nnc1SCC(=O)N1CCOCC1	-	-	-	-	.	.
O=C1CCC/C(=N/NC(=O)c2sc3ccccc3c2Cl)C1	.	-	-	97.8	110.0	107.8
Cc1ccc(Nc2nc(-c3ccccc3)c(CC(=O)O)s2)cc1	-	-	-	56.5	-	31.2
CCN(CC)S(=O)(=O)c1cccc(NC(=O)COC(=O)CCc2nc3ccccc3s2)c1	-	-	-	128	-	-
CC(=O)C1=C(C)NC(SCC(N)=O)=C(C#N)C1c1ccco1 (centres undefined)	-	-	-	-	.	.
CCOC(=O)C1=C(C)N=c2s/c(=C\c3ccc(OC(C)=O)c(OCC)c3)c(=O)n2C1/C=C/c1ccccc1 (centres undefined)	-	-	-	-	.	.
CCN(CC)S(=O)(=O)c1ccc(C(=O)/C=C/c2ccc(-c3ccc([N+](=O)[O-])cc3)o2)cc1	-	-	-	29.9	48.8	53.0
CC(=O)c1sc2nc(CSc3nnnn3-c3ccccc3)[nH]c(=O)c2c1C	.	38	46	71	69	81
COC(=O)/C=C/C(=O)N1CCN(c2cccc(Cl)c2)CC1	.	.	.	47.5	-	-
O=C(C[C@H]1C[C@H](C(=O)N2CCOCC2)[C@@]2(CCC3CCCC3)c3[nH]c4cc(-c5ccco5)ccc4c3CCN2C1=O)NCc1cccc(C(F)(F)F)c1	-	-	-	.	.	.
CNc1nc(NCc2ccc(N(C)C)cc2)c2sccc2n1	-	-	-	.	.	.
COc1ccc(CC(=O)NNS(=O)(=O)c2cccc([N+](=O)[O-])c2)cc1OC	-	-	-	-	.	.
SMILES	Rpn11 inh	HNF4A DNA FP	CSN deneddyl inh	TPT1 inhibitor	TPT1 inh confirm	RNase T1 inh
CC(=O)c1ccc(-c2ccc(/C=C(/Sc3n[nH]c(C)n3)C(=O)O)o2)cc1	.	-	-	78	79	91
O=C(COc1coc(CN2CCCc3ccccc32)cc1=O)Nc1ccc([N+](=O)[O-])cc1	-	-	-	32.1	-	-
c1ccc(-c2ccccc2OCCCCN2CCCCC2)cc1	-	-	-	51.5	-	-
CC1=C(C(=O)N2CCCCCC2)CC(CC(=O)NCCCN(C)C)C(=O)N1CCCN1CCCC1=O (centres undefined)	.	-	-	.	.	.
CCCCCCCCN1C(=O)[C@H](CC(=O)N2CCCC2)C[C@@]2(C(=O)OC)CC(C)(C)CC=C12	.	-	-	.	.	.
Cc1ccccc1COc1ccc(-c2nnn(CC(=O)O)n2)cc1	-	-	-	.	.	.
CCCCN1C(=O)/C(=C/C=C2\N(C)c3ccccc3C2(C)C)SC1=S	.	.	.	196.0	134.1	123.8
CC1(C)CNc2cc(N)ccc2S1	-	-	-	61.2	31.9	42.7
COc1ccccc1/C=C/C1=NC(=C\C=C/c2ccccc2)/C(=O)O1	-	-	-	73.5	119.1	122.4
COC(=O)C1C/C(=N\NS(=O)(=O)c2ccc(C)cc2)c2sccc2C1 (centres undefined)	-	-	-	-	.	.
